Experimental data from PMC6397583 (Proceedings of the National Academy of Sciences of the …, 2019).

Tested on: E. coli MC1000
Assay: Transmission electron microscopy of peptide-treated bacteria
Assay type: cell-based, Escherichia coli
Settings: 6 × 10^8 cfu E. coli MC1000, 200 µg/mL peptide, 2 h
In short: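 Bacteria (6 × 10^8 cfu) were exposed to each test peptide (α-defensin or its fragments) at 200 µg/mL for 2 h. They were then fixed and cut into 30-nm sections. Cell envelope and membrane phenotypes were examined by transmission electron microscopy.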

| Substance | phenotype of peptide-treated bacteria (TEM) |
| --- | --- |
| CATRESLSGVCEISGRLY [HD-5_10–27] | only minor damage in some bacteria while the majority remained unaffected |
| LYRLCCR [HD-5_26–32] | small vesicular structures inside the bacteria |
